The whole screen tested about 220,000 compounds, of which about 560 (0.25%) were called active.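 The calls were made as follows: active = inhibition at or above 40%; inactive = inhibition below 40%.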 The sample as a whole holds a higher share of actives than the screen did.
Each compound was assayed against Prothrombin (Homo sapiens) (UniProt P00734) (assay: blockers of thrombin peptide substrate cleavage – biochemical, 1536-well, fluorogenic AMC substrate, counter-screen for coagulation protease inhibitor project, primary screen (AID 1046;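 also: 0% = enzyme with no compound and 100% = wells without enzyme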)). Conditions: alpha-thrombin, Boc-VPR-AMC fluorogenic substrate cleavage; at 5 µM; stronger effect = higher value.
Outline: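 Test system: human alpha-thrombin protein / Dosing: one concentration per compound, 5 µM, with 0.2% DMSO / Medium: pH 7.5 Tris-saline with Tween 20 / Benchmarks: no-compound enzyme wells and no-enzyme blanks / Read-out basis: percent inhibition of thrombin substrate cleavage / Timing: reaction at room temperature / Measured by: fluorescence, ex 355 nm, em 460 nm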

Row | SMILES | inhibition
1 | COC(=O)c1cccc(NC(=O)CN2CCC(NC(=O)c3cc(OC)c(OC)c(OC)c3)CC2)c1 | -1.04% (inactive)
2 | CC(=O)N/C(=C\c1ccc(F)cc1)C(=O)NC(Cc1ccccc1)C(=O)O (stereo unspecified) | -5.05% (inactive)
3 | CC1=NCCN1S(=O)(=O)c1cccc([N+](=O)[O-])c1 | 2.02% (inactive)
4 | Cc1nc(N2CCCC2C(=O)O)c2oc3ccccc3c2n1 (stereo unspecified) | 2.84% (inactive)
5 | O=C(Nc1nnc(COc2ccccc2)s1)Nc1ccccc1F | 1.51% (inactive)
6 | O=C(Cc1ccccc1)N1N=C(c2ccncc2)CC1(O)C(F)(F)F (stereo unspecified) | 2.25% (inactive)
7 | COCC(=O)Nc1cc(C(=O)OC)cc(C(=O)OC)c1 | 0.93% (inactive)
8 | CN(c1ccc(OCC(=O)NC2=NCCS2)cc1)S(=O)(=O)c1ccc(F)cc1 | -4.51% (inactive)
9 | Cc1cc(C(=O)COc2ccccc2[N+](=O)[O-])c(C)n1-c1cccc(S(=O)(=O)N2CCOCC2)c1 | 5.89% (inactive)
10 | Cc1ccc(C(=O)Nc2sc(Cc3ccc4c(c3)OCO4)c(C)c2C(N)=O)cc1 | 2.74% (inactive)
11 | CCOC(=O)c1nnn2c3ccccc3c(=O)n(C)c12 | -5.13% (inactive)
12 | Cc1cc(C)cc(C(=O)NC2C(=O)N3C(C(=O)O)=C(CSc4nnc(C)s4)CSC23)c1 (stereo unspecified) | -12% (inactive)
13 | CC(C)S(=O)(=O)c1csc(NC(=O)Nc2ccc(Cl)cc2)c1Cl | 3.02% (inactive)
14 | CCNC(=S)NNC(=O)C1CCN(Cc2ccccc2)CC1 | -3.23% (inactive)
15 | Cc1c(-c2ccccc2)n[nH]c1C(=O)N=Nc1c(O)[nH]c2ccccc12 | -11.5% (inactive)
16 | CN1CCN(C(=O)C2C3C=CC(C3)C2C(=O)O)CC1 (stereo unspecified) | -0.84% (inactive)
17 | COc1ccc(N2CCN(C(=O)CNC(=O)c3ccc(C(C)(C)C)cc3)CC2)cc1 | 12.8% (inactive)
18 | O=C(NNC(=S)Nc1ccc(F)cc1)[C@H]1C[C@@H]1c1ccccc1 | -10.3% (inactive)
19 | Cc1c([N+](=O)[O-])c(N)nn1C | 5.35% (inactive)
20 | Cn1cc(CN2CCCCC2c2ccccn2)c(-c2ccc3c(c2)OCCO3)n1 (stereo unspecified) | -14.8% (inactive)
21 | Cc1cccc(NC(=S)NC23CN4CN(CN(C4)C2)C3)c1 | 53.8% (active)

Row | SMILES | inhibition
22 | CCCC/C(C)=N/NC(=O)NC1CCCCC1 | -6.13% (inactive)
23 | CCc1ccc(CNC(=O)CCc2nc(-c3cccs3)no2)cc1 | 6.55% (inactive)
24 | CCS(=O)(=O)N1Cc2ccccc2CC1C(=O)Nc1nc2ccc(F)cc2s1 (stereo unspecified) | -4.77% (inactive)
25 | O=C(NC1CCN(Cc2ccccc2)CC1)c1cc(Br)c(Br)[nH]1 | 1.26% (inactive)
26 | COC(=O)Cn1cc(C(=O)c2cccs2)c2ccccc21 | 47% (active)
27 | COc1c(C)cc(C(=O)C2CCCN(S(=O)(=O)c3c(C)noc3C)C2)cc1C (stereo unspecified) | 41.9% (active)
28 | Cc1ccc(NC(=O)C2CCCN(S(=O)(=O)c3c(C)noc3C)C2)c(C)c1 (stereo unspecified) | -4.66% (inactive)
29 | CCOC(=O)C1CCN(c2ccc(C(=O)O)cc2[N+](=O)[O-])CC1 | -6.48% (inactive)
30 | C=CCC(Nc1ccccc1)c1cccc(OC)c1OC (stereo unspecified) | -13% (inactive)
31 | Cc1cc(C)n2nc(C(=O)N3CCN(Cc4ccc5c(c4)OCO5)CC3)nc2n1 | -9.34% (inactive)
32 | Cc1nnc(SCC(=O)N2CCc3ccccc3C2)s1 | 7.65% (inactive)
33 | O=C(Nn1cnc2ccccc2c1=O)c1ccc([N+](=O)[O-])cc1Cl | 6.94% (inactive)
34 | Cc1cc(C)cc(N(CC(=O)Nc2c(C)n(C)n(-c3ccccc3)c2=O)S(C)(=O)=O)c1 | 4.95% (inactive)
35 | S=C(Nc1ccc(Br)cc1Cl)N1CCC2(CC1)OCCO2 | -1.42% (inactive)
36 | CC(=O)C1=C(O)C(=O)N(c2cccnc2)C1c1ccc([N+](=O)[O-])cc1 (stereo unspecified) | 2.53% (inactive)
37 | COc1ccc(C/C(C)=N/NC(=O)c2cc(C)oc2C)cc1 | 0.98% (inactive)
38 | O=C1N(c2ccccc2)C(=Nc2ccccc2)SC12CC2 | -5.96% (inactive)
39 | Cc1c(C(=O)O)nnn1-c1nonc1N | 2.29% (inactive)
40 | O=C(NCC1CCCO1)c1cc(-c2ccccc2)nc2ccccc12 (stereo unspecified) | 3.52% (inactive)
41 | Cc1ccc(OCCOCCOc2ccc(Br)cc2/C=N\NC(=O)c2ccncc2)cc1 | -13.6% (inactive)
42 | Cc1ccc(S(=O)(=O)N(C)C)cc1NC(=O)/C=C/c1cccs1 | -6.43% (inactive)

Row | SMILES | inhibition
43 | Cc1ccc(S(=O)(=O)/N=C(/NC(=S)Nc2c(C)n(C)n(-c3ccccc3)c2=O)c2ccccc2)cc1 | 3.47% (inactive)
44 | O=C(c1ccccc1Cl)N(Cc1ccccc1F)N1C(=O)CCCC1=O | -0.77% (inactive)
45 | CCn1cc(CNC(=O)c2cc([N+](=O)[O-])c(C)c([N+](=O)[O-])c2)cn1 | -0.78% (inactive)
46 | Cc1ccc(NNC(=O)c2cccs2)cc1Cl | 0.15% (inactive)
47 | COCCNC(=O)Cn1cc(C(=O)c2cccs2)c2ccccc21 | 0.65% (inactive)
48 | CN1CCN(c2ncc3c(n2)CC(c2ccccc2F)CC3=O)CC1 (stereo unspecified) | -5.02% (inactive)
49 | CCn1c(-c2cccnc2Cl)nc2cc(C)c(C)cc21 | 0.78% (inactive)
50 | CSc1nc(-c2ccco2)nn1C(=O)CCc1ccccc1 | 99.4% (active)
51 | CC(=O)NCCC(=O)Nc1nc(C)c(Cc2ccc3c(c2)OCO3)s1 | -4.26% (inactive)
52 | Nc1nc(NCCCN2CCOCC2)nc(Nc2ccccc2)c1[N+](=O)[O-] | -6.41% (inactive)
53 | CCCN(CCC)S(=O)(=O)c1ccc(C(=O)NNC(=O)c2cc(OC)c(OC)c(OC)c2)cc1 | 2.82% (inactive)
54 | CC(=O)c1sc2nc(SCC(=O)N3CCCCC3)[nH]c(=O)c2c1C | -2.78% (inactive)
55 | CC1(C)CC(=O)c2cnc3nc4ccccc4n3c2C1 | -14.5% (inactive)
56 | CCOC(=O)C1(C)NC(c2ccco2)C2C(=O)N(c3ccccc3)C(=O)C21 (stereo unspecified) | -2.99% (inactive)
57 | CC(C)(C)NC(=O)c1cccc(NC(=O)Cc2ccc(Br)cc2)c1 | -6.49% (inactive)
58 | CC(=O)NC(NC(=S)Nc1c(C)n(C)n(-c2ccccc2)c1=O)C(Cl)(Cl)Cl (stereo unspecified) | -5.85% (inactive)
59 | CCC(C)[C@@H](C(=O)N1CCNCC1)n1cc(CCCCN)nn1 (stereo partly specified) | -2.39% (inactive)
60 | O=C(Nc1ccccc1)Nc1nnc(COc2ccccc2F)s1 | -0.32% (inactive)
61 | Cc1ccc(SCc2c(C(=O)N/N=C/C3CC=CCC3)nnn2-c2nonc2N)cc1 (stereo unspecified) | -0.65% (inactive)

— PubChem BioAssay AID1046 (PCMD, 2008)
